ChEMBL document CHEMBL1123351, “Synthesis and pharmacological evaluation of some 6-substituted 7-methyl-1,4-dioxa-7-azaspiro[4.5]decanes as potential dopamine agonists” (1986)

Key:
Assay type in all cases: functional
Felis catus = test: Compound was tested in vivo for dopamine agonist activity in the cat cardioaccelerator nerve assay; details: read-out: ID50 (the source's name)
Outline: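 Cats anesthetized with pentobarbital sodium 30 mg/kg injected into the thoracic cavity. Compounds given intravenously at doses spaced 0.33 log intervals apart, with N = 3 per dose. Inhibition of cardioaccelerator nerve response measured.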

Rattus norvegicus [1] = test: Compound was tested in vivo for dopamine agonist activity in the rat rotation assay after intravenous administration at the dose 1.38 (umol/kg)
Rattus norvegicus [2] = test: Compound was tested in vivo for dopamine agonist activity in the rat rotation assay after intravenous administration at dose 0.46 (umol/kg)
Rattus norvegicus [3] = test: Compound was tested in vivo for dopamine agonist activity in the rat rotation assay after intravenous administration at the 4.60 (umol/kg) dose
Rattus norvegicus [4] = test: Compound was tested in vivo for dopamine agonist activity in the rat rotation assay after intravenous administration at dose 3.5 (umol/kg)

SMILES	ED50 (Felis catus) [µmol/kg]	Inhibition (Rattus norvegicus [1]) [%]	Inhibition (Rattus norvegicus [2]) [%]	Inhibition (Rattus norvegicus [3]) [%]	Inhibition (Rattus norvegicus [4]) [%]
CN1CCCC2(OCCO2)C1Cc1ccccc1 (stereo not drawn)	> 4	18	22	36	–
CN1CCCC2(OCCO2)C1Cc1cccc2[nH]ccc12 (stereo not drawn)	0.095	–	–	–	–
CN1CCCC2(OCCO2)C1Cc1c[nH]c2ccccc12 (stereo not drawn)	> 4	–	–	–	32
CN1CCc2cccc3c2[C@H]1Cc1ccc(O)c(O)c1-3 [APOMORPHINE]	0.0348	–	–	–	–
